Assay results: ChEMBL document CHEMBL2440012, “Design, synthesis and anticonvulsant properties of new N-Mannich bases derived from 3-phenylpyrrolidine-2,5-diones” (Bioorg Med Chem, 2013)
Active and inactive are the calls of the source. The calls are words filed in the database; no cut-off is given here.

Legend:
Rattus norvegicus [1] = test: Anticonvulsant activity in albino Sprague-Dawley rat assessed as protection against maximal electroshock-induced seizures at 30 mg/kg, po measured after 0.25 hr; assay type: functional
Summary of the method: (§1)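 Male Sprague-Dawley rats, four per group, dosed p.o. at 30 mg/kg in 0.5% methylcellulose/water suspension; MES test at 0.25, 0.5, 1, 2 and 4 h, motor impairment examined in parallel; number of rats out of four protected.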

Mus musculus [2] = test: Anticonvulsant activity against 6 Hz psychomotor seizure in ip dosed albino CF1 mouse assessed as time to peak effect by minimal clonic seizure test; assay type: functional
Cytochrome P450 3A4 [3] = target: T1, Cytochrome P450 3A4 (Homo sapiens, UniProt P08684); test: Inhibition of CYP3A4 (unknown origin) using 50 uM testosterone as substrate assessed as formation of 6-beta-OH-testosterone relative to control; assay type: ADME
T1 sequence (P08684 whole entry): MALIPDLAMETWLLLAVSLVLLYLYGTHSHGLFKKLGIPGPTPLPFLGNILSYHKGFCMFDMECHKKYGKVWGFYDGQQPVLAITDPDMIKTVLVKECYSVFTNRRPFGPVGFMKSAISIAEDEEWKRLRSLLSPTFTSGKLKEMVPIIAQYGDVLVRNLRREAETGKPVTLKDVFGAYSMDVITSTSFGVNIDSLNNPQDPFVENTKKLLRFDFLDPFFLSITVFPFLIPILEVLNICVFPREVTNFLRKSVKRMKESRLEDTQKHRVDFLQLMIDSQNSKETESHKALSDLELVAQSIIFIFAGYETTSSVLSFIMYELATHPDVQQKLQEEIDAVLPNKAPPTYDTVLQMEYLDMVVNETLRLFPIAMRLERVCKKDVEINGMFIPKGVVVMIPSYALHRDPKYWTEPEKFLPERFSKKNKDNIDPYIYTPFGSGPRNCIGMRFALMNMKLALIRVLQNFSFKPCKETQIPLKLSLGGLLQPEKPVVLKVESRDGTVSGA

Rattus norvegicus [4] = test: Anticonvulsant activity in albino Sprague-Dawley rat assessed as protection against maximal electroshock-induced seizures at 30 mg/kg, po measured after 1 hr; assay type: functional; summary of the method: as §1
Rattus norvegicus [5] = test: Anticonvulsant activity in albino rat assessed as protection against pilocarpine-induced status epilepticus at 400 mg/kg, ip measured 0.5 hrs post first stage 3 seizure; assay type: functional, organism-based; design: dose 400 mg/kg
Summary of the method: (§2)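 Male Sprague-Dawley rats (150–180 g) dosed ip, followed by challenge dose of pilocarpine; compound given relative to first stage III seizure (time zero or 0.5 h); outcome scored as protection or no protection, plus body-weight change 24 h after first stage III seizure.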

Mus musculus [6] = test: Neurotoxicity in ip dosed albino CF1 mouse assessed as minimum motor impairment in half or more animals measured after 0.5 hrs by rotorod test; assay type: toxicity, organism-based; conditions: in vivo
Summary of the method: (§3)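 Male CF-1 mice given ip suspension in 0.5% methylcellulose/water at 30, 100 and 300 mg/kg; MES, scPTZ (pentylenetetrazole 85 mg/kg sc, CD97 dose for clonic seizures ≥5 s) and rotarod (inability to hold balance 1 min in each of three trials) assessed at 0.5 and 4 h; value is minimum dose active in half or more animals.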

Cytochrome P450 3A4 [7] = target: T1, Cytochrome P450 3A4; test: Inhibition of CYP3A4 (unknown origin) using 200 uM testosterone as substrate assessed as formation of 6-beta-OH-testosterone relative to control; assay type: ADME
Mus musculus [8] = test: Neurotoxicity in albino CF1 mouse assessed as minimum motor impairment at 300 mg/kg, ip measured after 4 hrs by rotorod test; assay type: toxicity, organism-based; design: dose 300 mg/kg, route intraperitoneal; conditions: in vivo; summary of the method: as §3
Mus musculus [9] = test: Protection index, ratio of TD50 for neurotoxicity in ip dosed albino CF1 mouse by rotorod test to ED50 for anticonvulsant activity in ip dosed albino CF1 mouse by 6 Hz psychomotor seizure test; assay type: functional
Mus musculus [10] = test: Anticonvulsant activity in albino CF1 mouse assessed as assessed as protection against 6 Hz psychomotor seizure at 100 mg/kg, ip after 1 hr by minimal clonic seizure test; assay type: functional; conditions: route intraperitoneal
Summary of the method: (§4)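 Male CF-1 mice, groups of four, dosed ip in 0.5% methylcellulose/water suspension, then challenged by 6-Hz corneal stimulation at 32 mA (0.2 ms pulses, 3 s, constant current) at 0.25, 0.5, 1, 2 or 4 h; count of mice out of four protected from stunned posture/clonic seizure.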

Mus musculus [11] = test: Anticonvulsant activity in ip dosed albino CF1 mouse assessed as protection against maximal electroshock-induced seizures in half or more animals measured after 0.5 hr; assay type: functional; conditions: read-out: MED; summary of the method: as §3
Rattus norvegicus [12] = test: Anticonvulsant activity in ip dosed albino rat assessed as protection against pilocarpine-induced status epilepticus measured 0.5 hrs post first stage 3 seizure; assay type: functional; summary of the method: as §2
Rattus norvegicus [13] = test: Anticonvulsant activity in albino Sprague-Dawley rat assessed as protection against maximal electroshock-induced seizures at 30 mg/kg, po measured after 2 hrs; assay type: functional; summary of the method: as §1
Mus musculus [14] = test: Anticonvulsant activity in albino CF1 mouse assessed as assessed as protection against 6 Hz psychomotor seizure at 100 mg/kg, ip after 4 hrs by minimal clonic seizure test; assay type: functional; conditions: route intraperitoneal; summary of the method: as §4
Rattus norvegicus [15] = test: Anticonvulsant activity in albino Sprague-Dawley rat assessed as protection against maximal electroshock-induced seizures at 30 mg/kg, po measured after 0.5 hr; assay type: functional; summary of the method: as §1
Mus musculus [16] = test: Anticonvulsant activity in albino CF1 mouse assessed as assessed as protection against 6 Hz psychomotor seizure at 100 mg/kg, ip after 2 hrs by minimal clonic seizure test; assay type: functional; conditions: route intraperitoneal; summary of the method: as §4
Mus musculus [17] = test: Anticonvulsant activity in ip dosed albino CF1 mouse assessed as protection against subcutaneous pentylenetetrazole-induced convulsion in half or more animals measured after 0.5 hr; assay type: functional; conditions: albino CF1, 0.5 h, read-out: MED; summary of the method: as §3
[18] = Neurotoxicity in ip dosed albino CF1 mouse by rotorod test; assay type: toxicity, organism-based; conditions: in vivo
Mus musculus [19] = test: Neurotoxicity in ip dosed albino CF1 mouse assessed as time to peak effect by rotorod test; assay type: toxicity, organism-based; conditions: in vivo
Mus musculus [20] = test: Anticonvulsant activity in albino CF1 mouse assessed as assessed as protection against 6 Hz psychomotor seizure at 100 mg/kg, ip after 0.5 hr by minimal clonic seizure test; assay type: functional; conditions: route intraperitoneal; summary of the method: as §4
Mus musculus [21] = test: Anticonvulsant activity in albino CF1 mouse assessed as protection against maximal electroshock-induced seizures at 300 mg/kg, ip measured after 4 hrs; assay type: functional, organism-based; design: dose 300 mg/kg; summary of the method: as §3
Mus musculus [22] = test: Anticonvulsant activity against 6 Hz psychomotor seizure in ip dosed albino CF1 mouse by minimal clonic seizure test; assay type: functional
Mus musculus [23] = test: Anticonvulsant activity in albino CF1 mouse assessed as assessed as protection against 6 Hz psychomotor seizure at 100 mg/kg, ip after 0.25 hr by minimal clonic seizure test; assay type: functional; conditions: route intraperitoneal; summary of the method: as §4
Rattus norvegicus [24] = test: Anticonvulsant activity in albino Sprague-Dawley rat assessed as protection against maximal electroshock-induced seizures at 30 mg/kg, po measured after 4 hrs; assay type: functional; summary of the method: as §1
Mus musculus [25] = test: Anticonvulsant activity in ip dosed albino CF1 mouse assessed as protection against subcutaneous pentylenetetrazole-induced convulsion in half or more animals measured after 4 hrs; assay type: functional; conditions: albino CF1, 4 h, read-out: MED; summary of the method: as §3

O=C1CC(c2ccccc2)C(=O)N1CN1CCOCC1 (racemic)
Activity (Rattus norvegicus [1]): inactive | Time (Mus musculus [2]): 0.25 h | inhibition (INH) (Cytochrome P450 3A4 [3]): 17% | Activity (Rattus norvegicus [4]): inactive | Activity (Rattus norvegicus [5]): Active | MED (Mus musculus [6]): 300 mg/kg | inhibition (INH) (Cytochrome P450 3A4 [7]): 19% | Activity (Mus musculus [8]): Non-toxic | Ratio TD50/ED50 (Mus musculus [9]): 3.79 | Activity (Mus musculus [10]): 25% | minimal effective dose (Mus musculus [11]): 100 mg/kg | ED50 (Rattus norvegicus [12]): 342 mg/kg | Activity (Rattus norvegicus [13]): inactive | Activity (Mus musculus [14]): 0% | Activity (Rattus norvegicus [15]): inactive | Activity (Mus musculus [16]): 0% | minimal effective dose (Mus musculus [17]): 300 mg/kg | TD50 [18]: 293 mg/kg | Time (Mus musculus [19]): 0.25 h | Activity (Mus musculus [20]): 0% | Activity (Mus musculus [21]): inactive | ED50 (Mus musculus [22]): 77.2 mg/kg | Activity (Mus musculus [23]): 75% | Activity (Rattus norvegicus [24]): inactive | minimal effective dose (Mus musculus [25]): 300 mg/kg
